Wee1 degr inh: Wee1 degradation inhibitors, primary screen, cell-based, HeLa, Wee1K328M-luciferase, luminescence. Wee1-like protein kinase (Homo sapiens), P30291. HeLa Luc-Wee1K328M stability; 100% = proteasome inhibitor MG132 effect. reporter increase, % at 5 µM. actives 1.2% (n = 220,000);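 active means activation above the mean of all tested compounds plus 3 SD, set per screening run, cut at about 8.8% in these data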;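 further: cells exposed to compound for 20 h before luminescence read; 0% = DMSO alone and 100% = MG132 at 30 µM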
KLK5 inh: human KLK5 protease inhibitors, primary screen, biochemical, 1536-well; Kallikrein-5 (Homo sapiens), Q9Y337; recombinant hK5, fluorogenic AMC substrate cleavage; inhibition, % at 5 µM; actives 0.59% (n = 210,000);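 active means inhibition of 40% or more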;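 further: 0% = enzyme controls without compound and 100% = no-enzyme blanks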
Target sequence (Q9Y337 67-293 limits assumed): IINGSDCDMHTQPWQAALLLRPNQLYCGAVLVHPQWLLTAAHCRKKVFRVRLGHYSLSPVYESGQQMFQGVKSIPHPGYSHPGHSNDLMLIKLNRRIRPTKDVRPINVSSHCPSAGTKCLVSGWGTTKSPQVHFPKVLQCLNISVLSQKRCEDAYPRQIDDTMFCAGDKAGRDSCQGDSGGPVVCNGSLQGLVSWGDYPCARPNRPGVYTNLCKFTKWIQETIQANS
FXIIa inh: human FXIIa protease inhibitors, primary screen, biochemical, 1536-well | inhibition, % at 5 µM | purified FXIIa, Boc-QGR-AMC fluorogenic substrate, 2 h | actives 0.3% (n = 220,000) | Coagulation factor XII (Homo sapiens), P00748; in the data active means inhibition above about 40%;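 further: 0% = enzyme with no compound and 100% = blank without enzyme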
Platelet DG rel: inhibitors of platelet dense granule secretion, primary screen, cell-based, MLPCN, human platelets | human platelet-rich plasma, SFLLRN dense granule ATP release, luminescence | inhibition, %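 (compounds screened at 7.5 µM in platelet-rich plasma)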 | actives 0.22% (n = 300,000);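 active means mean replicate score, as percent of positive control, at or above 50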
FXIa inh: human FXIa protease inhibitors, primary screen, biochemical, 1536-well; Coagulation factor XI (Homo sapiens), P03951; purified FXIa, Boc-Glu-Ala-Arg-AMC fluorogenic substrate; inhibition, % at 5 µM; actives 0.14% (n = 220,000);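 active means inhibition of at least 40%; inactive means inhibition below 40%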;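 further: fluorescence of freed AMC excited at 355 nm; 0% = enzyme without compound and 100% = no enzyme blank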
thrombin 1536: human alpha-thrombin inhibitors, primary screen, counter-screen for coagulation protease inhibitor project, biochemical, 1536-well, fluorogenic AMC substrate | Boc-VPR-AMC fluorogenic substrate cleavage | Prothrombin (Homo sapiens), P00734 | inhibition, % at 5 µM | actives 0.26% (n = 220,000);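 active means inhibition at or above 40%; inactive means inhibition below 40%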;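 further: 0% = enzyme with no compound and 100% = wells without enzyme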
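Material: Human alpha-thrombin protein | Buffer or medium: pH 7.5 Tris-saline with Tween 20 | Reagent: Boc-VPR-AMC substrate, 15 µM final | Schedule: Reaction at ambient temperature | Detection: AMC fluorescence at 355 nm excitation and 460 nm emission | Evaluation: Percent inhibition scaled between no-compound controls and no-enzyme blanks | Controls: no-compound enzyme wells and no-enzyme blanks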
* hit, by the source's call; i = inactive; · = not tested or not shown. The list is not random: actives were taken first. Their share in the collection is about 1.8%.

SMILES	Wee1 degr inh	KLK5 inh	FXIIa inh	Platelet DG rel	FXIa inh	thrombin 1536
CC12CCC(C(=O)NC(c3ccccc3)c3ccccc3)(OC1=O)C2(C)C (stereo not drawn)	0.5	37.2	55.0*	7.1	12.5	13.4
Fc1ccccc1CSc1nc2ncccc2[nH]1	10.0*	-5.3	7.2	-39.4	2.4	-6.6
C=CCOn1c(=O)c(-c2ccc(OCC)cc2)[n+]([O-])c2ccccc21	·	·	·	-10.3	·	·
O=C(Nc1cc([N+](=O)[O-])ccc1N1CCOCC1)c1ccco1	5.9	20.8	16.4	6.3	42.8*	28.8
COCCNC(=S)N1CCN(S(C)(=O)=O)CC1	-0.1	7.2	12.7	-3.9	5.5	-8.3
C=CCOC(=O)C1=C(C)NC(=S)NC1c1cccs1 (stereo not drawn)	1.9	-19.8	8.1	3.6	4.2	-4.9
CC1CCCN(C(=O)c2nn(C)c3c2CS(=O)(=O)c2ccccc2-3)C1 (stereo not drawn)	·	·	·	12.6	·	·
CNCC(O)COc1ccccc1 (stereo not drawn)	-0.9	-1.9	3.8	3.3	-4.1	-2.4
OCCC1CN(Cc2ccccc2OC2CCCC2)CCN1Cc1ccsc1 (stereo not drawn)	-1.1	·	16.9	7.9	13.7	1.3
CN(C)S(=O)(=O)N1CCN(c2ccccc2)CC1	5.6	-0.1	12.8	6.9	2.9	1.6
CCOc1ccc(-n2c(SCC(=O)Nc3ccc(C(=O)O)cc3)nc3ccccc3c2=O)cc1	·	·	·	4.8	·	·
Cc1ccc(NC(=O)NCc2ccc3c(c2)OCO3)cc1	-2.1	6.2	74.9*	1.6	6.2	2.4
CC(=O)c1cc2c(cc1NC(=O)CSc1nc3ccccc3[nH]1)OCO2	9.8*	-12.9	8.4	-13.6	2.9	-9.7
COc1ccc(N(C(=O)c2ccco2)S(=O)(=O)c2ccc(F)cc2)cc1	-1.2	0.1	14.2	0.2	9.1	42.4*
CCCCN1C(=O)C(=O)N(CC(=O)Nc2cc(S(=O)(=O)N(C)C)ccc2C)C1=O	·	·	·	4.3	·	·
COc1cnn(-c2cc(Oc3ccc(C)cc3)ncn2)c(=O)c1Cl	1.7	2.9	-3.7	1.4	3.2	-19.3
Cc1ccccc1N1CCN(Cc2c[nH]c3ccccc23)CC1	-0.5	4.3	47.6*	-4.1	20.2	0.9
CCN(CC)CCCN(Cc1cc2cc3c(cc2[nH]c1=O)OCO3)C(=O)Nc1ccccc1OC	-0.8	4.0	9.4	-3.7	0.5	2.3
O=C(Oc1ccc(Cl)c2cccnc12)c1ccco1	0.6	-4.2	51.8*	-0.5	-4.7	-3.1
C[C@@]12C(=O)N(c3ccc(C(F)(F)F)cc3)C(=O)N1[C@@H]1c3ccccc3OC[C@@H]1[C@H]2c1ccccc1	·	·	·	-1.3	·	·
CCNc1nc(NC(C)C)nc(Oc2ccc(=O)n(C)n2)n1	0.5	2.5	6.4	8.8	-2.2	-6.3
COc1ccc(-c2noc(CCCC(=O)Nc3ccc(C(N)=O)cc3)n2)cc1OC	-2.8	-2.1	15.6	-2.9	11.9	-1.4
COc1cccc(-c2csc(N3CCN(C(=S)Nc4ccc(Cl)cc4)CC3)n2)c1	2.5	9.9	10.5	-3.1	7.7	15.5
CCOC(=O)NC(=O)/C(N=Nc1ccc(C(F)(F)F)cc1)=C(\C)O	9.9*	-2.9	2.1	0.6	-4.3	-1.9
O=C(NCCCN1CCOCC1)c1cc(-c2ccc3c(c2)OCO3)nc2ccccc12	10.7*	0.6	3.5	-18.4	7.4	-0.8
SMILES	Wee1 degr inh	KLK5 inh	FXIIa inh	Platelet DG rel	FXIa inh	thrombin 1536
Cc1cccc(OCC(=O)NCCCNC(=O)c2ccc(C)nc2)c1	·	·	·	-5.6	·	·
Cc1ccc(C(C)C)c(OCc2n[nH]c(=S)o2)c1	1.3	-0.4	12.1	7.3	0.2	6.7
O=C(NCc1ccc2c(c1)OCO2)c1c[nH]c2ccc(S(=O)(=O)N3CCOCC3)cc2c1=O	-0.5	-11.6	12.7	3.8	5.5	54.9*
Cc1[nH]c(C)c(S(=O)(=O)NCc2ccc(Cl)cc2)c1C(=O)N1CCCC1	·	·	·	9.1	·	·
CCOc1ccc(NC(=O)CSC2=NN3CCCC(=O)N=C3S2)cc1	·	·	·	-5.6	·	·
CN(C)C(=O)c1c2c(nc3ccccc13)CCCC2	-3.3	1.2	1.8	-0.3	-2.9	-5.2
COc1ccc(N(C(C)C(=O)NC2CCCCCC2)S(C)(=O)=O)cc1 (stereo not drawn)	-3.5	61.8*	12.9	2.6	3.1	28.3
CCOc1ccccc1NC(=O)C1CCCN(S(=O)(=O)c2cccc3nsnc23)C1 (stereo not drawn)	1.3	121.2*	22.7	6.1	11.3	10.7
CCC(C)NS(=O)(=O)c1ccc(OCC(=O)Nc2ccc(F)cc2F)cc1 (stereo not drawn)	-1.2	-9.6	8.5	-8.1	7.1	-0.9
CCOC(=O)n1c(=O)n(Cc2c(Cl)cccc2Cl)c2ccccc21	0.3	42.5*	14.4	-8.1	1.8	6.0
CC1CCCCN1S(=O)(=O)c1coc(C(N)=O)c1 (stereo not drawn)	2.5	41.7*	32.7	-0.5	3.0	17.9
O=C(c1ccco1)N1CCN(C/C=C/c2ccccc2)CC1	2.1	2.0	14.7	-0.8	4.2	0.4
CC(C)=CCC/C(C)=C/CC/C(C)=N/O	-3.8	29.5	40.2*	-0.6	15.1	23.7
CCCOc1cccc(C(=O)NCCNC(=O)c2ccco2)c1	·	·	·	14.4	·	·
O=C(NN1CCOCC1)c1cc(-c2ccc(Br)cc2)nc2ccccc12	3.1	-57.5	2.1	12.1	-6.9	-4.4
C=CCOC(=O)C1=C(C)Nc2[nH]c(=O)[nH]c(=O)c2C1c1ccccc1 (stereo not drawn)	7.6	18.5	25.0	-0.7	67.3*	10.2
O=C1COc2ccc(C(=O)COC(=O)Cc3ccsc3)cc2N1	10.2*	-6.0	5.7	7.8	-4.4	-5.8
Cc1c(N(C(=O)c2ccccn2)C2(C(=O)NC3CCCC3)CCCCC2)c(=O)n(-c2ccccc2)n1C	4.4	-23.9	-4.9	-3.3	-1.5	-0.6
Fc1ccccc1Oc1nc(-c2ccncc2)nc2ccccc12	8.9*	-3.0	4.0	4.6	-2.2	0.6
COC(=O)CC1C(=O)NCCN1C(=S)Nc1cccc(C)c1 (stereo not drawn)	-1.5	-20.8	44.9*	-8.8	34.5	-3.4
O=C(NCCc1ccc(Cl)cc1)Nc1cccc(Cl)c1	8.9*	-1.0	-3.9	-6.3	-1.1	0.3
COc1cc(/C=C(\C#N)C(=O)Nc2cccnc2)ccc1OC(C)C	11.3*	-1.7	10.6	·	2.8	-6.4
COc1ccc(N(C(=O)c2ccncc2)S(=O)(=O)c2cccs2)cc1	9.1*	-1.6	11.7	13.9	0.8	1.0
CCCCn1c(N)c(N(CCOC)C(=O)CSCc2cccc(C)c2)c(=O)[nH]c1=O	·	·	·	-4.1	·	·
CN(C)S(=O)(=O)N1CCc2ccccc2C1	-1.6	2.1	-3.0	-1.8	0.8	-20.6

Compound activity (PubChem)
